According to publication PMC3924769 (Cell metabolism, 2014):
pEC50: −log10 of the molar value.

Assays:
DAF-12 [1] = target: T1, DAF-12 (Caenorhabditis elegans, UniProt G5EFF5); test: Alphascreen assay for ligand-dependent recruitment of SRC1-4 peptide by DAF-12; type: biochemical, C. elegans; conditions: read-out: EC50, recruitment of SRC1-4 peptide by DAF-12
T1 sequence (G5EFF5 1-753): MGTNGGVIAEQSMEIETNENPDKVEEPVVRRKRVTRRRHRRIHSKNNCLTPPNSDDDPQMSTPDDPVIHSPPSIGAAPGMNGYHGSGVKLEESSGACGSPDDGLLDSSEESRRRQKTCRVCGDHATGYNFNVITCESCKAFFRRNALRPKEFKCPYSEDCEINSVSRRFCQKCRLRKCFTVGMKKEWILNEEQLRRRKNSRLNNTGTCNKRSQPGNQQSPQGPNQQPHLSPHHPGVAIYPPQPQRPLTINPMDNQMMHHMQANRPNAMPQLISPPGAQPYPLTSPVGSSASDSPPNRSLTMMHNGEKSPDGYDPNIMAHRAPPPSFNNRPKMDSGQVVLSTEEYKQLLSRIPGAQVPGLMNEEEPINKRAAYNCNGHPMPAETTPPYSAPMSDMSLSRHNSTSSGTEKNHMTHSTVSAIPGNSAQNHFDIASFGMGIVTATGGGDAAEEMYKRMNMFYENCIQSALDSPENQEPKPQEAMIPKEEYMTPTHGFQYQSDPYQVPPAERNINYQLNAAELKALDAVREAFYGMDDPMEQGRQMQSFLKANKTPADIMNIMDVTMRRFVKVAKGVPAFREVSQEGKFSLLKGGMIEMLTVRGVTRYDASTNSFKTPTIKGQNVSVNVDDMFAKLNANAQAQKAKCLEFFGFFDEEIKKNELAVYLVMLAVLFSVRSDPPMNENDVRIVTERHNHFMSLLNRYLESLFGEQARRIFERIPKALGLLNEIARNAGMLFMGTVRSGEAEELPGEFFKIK
Procedure, shortened: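 Test compound binding to DAF-12 was measured by AlphaScreen as ligand-dependent recruitment of the SRC1-4 peptide, which carries the SRC-1 NR-box motif. Signal was expressed as fold activation over an ethanol control and reported as mean ±SEM.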

daf-9(dh6) worms = test: daf-9; type: in vivo, C. elegans; conditions: 27 °C; for daf-9(dh6) dauer rescue activity (in vivo), in words: 0.1 nM – 500 nM tested
Procedure, shortened: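 Test compound in ethanol (0.1–500 nM final, calculated over the agar volume) or ethanol alone was mixed with concentrated E. coli OP50 and plated on cholesterol-free NGM agar. About 100 daf-9(dh6) eggs from a 4–8 h egg lay were added per plate and scored for dauer arrest versus development after 60 h at 27 °C. A reference dafachronic acid at 100 nM was the positive control. Two replicates, mean ±SD.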

DAF-12 [2] = target: T1, DAF-12; test: Luciferase assay for DAF-12 transcriptional activation in HEK-293T cells; type: cell-based, C. elegans; conditions: 1 nM – 3125 nM tested
Procedure, shortened: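 HEK-293T cells were calcium-phosphate co-transfected with full-length DAF-12, a mir84p-luciferase reporter, GFP and β-galactosidase vectors. Ethanol solutions of test compound (1–3125 nM), or ethanol alone, were added 8 h post-transfection. Luciferase and β-galactosidase activities were read 16 h after addition. A reference dafachronic acid at 100 nM was the positive control. Triplicates, mean ±SD.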

[3] = test system: glp-1;daf-36 double mutant worms; test: Lifespan of germline-deficient glp-1; type: in vivo, C. elegans; conditions: 100 nM, glp-1;daf-36 worms

Compound | pEC50 (DAF-12 [1]) | daf-9(dh6) dauer rescue activity (in vivo), in words (daf-9(dh6) worms) | DAF-12 activation in luciferase assay (in vitro), in words (DAF-12 [2]) | Restoration of glp-1-dependent lifespan extension [3] | pEC50 (daf-9(dh6) worms; read-out: EC50, daf-9(dh6) dauer rescue, plate based assay, synthetic compound)
C[C@H](CCC[C@H](C)C(=O)O)[C@H]1CC[C@H]2C3=CCC4C[C@H](O)CC[C@]4(C)[C@H]3CC[C@]12C (stereo partly drawn) [3α-OH-Δ^7-DA, (25S)-3α-hydroxy cholest-7-enoic acid] | 6.70 | active | active |  | 
CC(CCC[C@@H](C)[C@H]1CC[C@H]2C3=CCC4CC(=O)C=C[C@]4(C)[C@H]3CC[C@]12C)C(=O)O (some centres unmarked) [Δ^1,7-DA, 3-oxocholesta-1,7-dienoic acid] | 7.82 |  |  | fully restore glp-1-dependent lifespan extension | 8.70
CC(CCCC(C)C1CCC2C3=CCC4CC(O)CCC4(C)C3CCC21C)C(=O)O (stereo not drawn) [3β-OH-Δ^7-DA] |  |  | did not activate DAF-12 in mammalian cells at any tested concentration |  | 
C[C@H](CCC[C@H](C)C(=O)O)[C@H]1CC[C@H]2[C@@H]3CCC4CC(=O)CC[C@]4(C)[C@H]3CC[C@]12C (stereo partly drawn) [Δ^0-DA, (25S)-3-keto-cholestanoic acid] |  | active | active |  | 
C[C@H](CCC[C@H](C)C(=O)O)[C@H]1CC[C@H]2C3=CC[C@H]4CC(=O)CC[C@]4(C)[C@H]3CC[C@]12C [Δ^7-DA, Δ^7-dafachronic acid, reference compound] | 8.10 |  |  | fully restore glp-1-dependent lifespan extension | 
